Results on 13 molecules are retold here after PMC11906766 (Scientific Reports, 2025).

In general, IC50 refers to the point on the concentration scale where inhibition reaches its midpoint. A higher IC50 goes with weaker potency in that assay. A word on the inhibition: it is the percentage by which the read-out fell short of the control.

The target in one assay is T1, hMAO-A (Homo sapiens, UniProt P21397).
T1 sequence (P21397 1-527): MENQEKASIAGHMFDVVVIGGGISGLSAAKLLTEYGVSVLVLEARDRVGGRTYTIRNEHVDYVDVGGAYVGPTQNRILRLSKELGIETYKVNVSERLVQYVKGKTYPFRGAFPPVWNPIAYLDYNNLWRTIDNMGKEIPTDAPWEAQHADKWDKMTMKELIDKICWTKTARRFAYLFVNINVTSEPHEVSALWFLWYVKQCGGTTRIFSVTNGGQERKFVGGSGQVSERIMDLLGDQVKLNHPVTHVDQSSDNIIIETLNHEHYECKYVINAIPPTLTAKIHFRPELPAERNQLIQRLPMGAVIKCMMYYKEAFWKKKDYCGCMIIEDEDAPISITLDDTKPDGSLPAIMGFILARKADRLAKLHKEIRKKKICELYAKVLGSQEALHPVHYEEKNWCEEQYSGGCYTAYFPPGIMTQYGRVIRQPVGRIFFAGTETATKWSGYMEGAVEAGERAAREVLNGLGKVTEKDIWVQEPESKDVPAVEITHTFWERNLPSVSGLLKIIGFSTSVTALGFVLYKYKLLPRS
The assay can be described thus: hMAO-A inhibition assay. It is filed as biochemical.

The next assay deals with T2, hMAO-B (Homo sapiens, UniProt P27338).
T2 sequence (P27338 1-520): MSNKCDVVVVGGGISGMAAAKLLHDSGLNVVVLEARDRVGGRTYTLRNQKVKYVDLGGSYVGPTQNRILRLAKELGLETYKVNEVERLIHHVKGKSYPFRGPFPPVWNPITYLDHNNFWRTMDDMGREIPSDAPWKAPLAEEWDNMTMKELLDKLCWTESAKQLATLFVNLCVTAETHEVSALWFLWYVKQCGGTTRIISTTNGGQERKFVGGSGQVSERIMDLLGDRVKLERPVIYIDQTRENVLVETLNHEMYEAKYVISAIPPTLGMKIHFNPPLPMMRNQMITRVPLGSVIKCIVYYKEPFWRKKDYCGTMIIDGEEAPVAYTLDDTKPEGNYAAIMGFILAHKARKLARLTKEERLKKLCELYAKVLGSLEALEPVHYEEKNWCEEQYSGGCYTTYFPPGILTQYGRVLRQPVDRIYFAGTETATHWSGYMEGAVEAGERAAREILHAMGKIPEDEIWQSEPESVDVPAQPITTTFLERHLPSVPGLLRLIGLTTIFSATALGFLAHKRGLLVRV
Put plainly: hMAO-B inhibition assay. Format: biochemical. As to conditions: for inhibition at 1 µM: read-out: hMAO-B Inhibition (%), at 1 µM.

Another assay deals with LPS-stimulated BV2 cells. The assay can be described thus: NO, TNF-α and IL-1β production in LPS-stimulated BV2 microglial cells. Format: cell-based. The conditions noted are these: LPS 100 ng/mL, 24 h. An outline of the steps:
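BV2 microglia were grown 48 h at 37 °C, then pre-treated with test compound for 6 h at 37 °C under 5% CO2, with 0.5% DMSO as vehicle. Medium was replaced by DMEM containing LPS 100 ng/mL (final) for 24 h at 37 °C. NO in the medium was measured with a nitric oxide assay kit; TNF-α and IL-1β by ELISA. Data are mean ± SD of ≥3 independent experiments, compared by Student's t-test.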

Turning to `O=C(C=Cc1ccccc1)c1ccccc1` [Compound 1, 1,3-diphenyl-2-propen-1-one, reference compound], the IC50 at hMAO-A was above 40 µM.
As to `O=C(/C=C/c1ccccc1)c1cccs1` [Compound 2, (E)−3-phenyl-1-(thiophen-2-yl)prop-2-en-1-one], the IC50 on hMAO-B is 10.6 ± 1.4 µM; at hMAO-A, above 40 µM. Further, the “Selectivity Index (SI)” value at hMAO-B (SI = IC50 (hMAO-A) / IC50 (hMAO-B)) is recorded as above 3. Also, the inhibition at 1 µM on hMAO-B came out at 23.8%.
Regarding `O=C(/C=C/c1ccc2ccccc2c1)c1cccs1` [Compound 8, (E)−3-(naphthalen-2-yl)−1-(thiophen-2-yl)prop-2-en-1-one], the inhibition at 1 µM on hMAO-B was 27%. Besides, on hMAO-A, the IC50 was above 40 µM.
The like results for `COc1ccc(/C=C/C(=O)c2cccs2)cc1` [Compound 9, (E)−3-(4-methoxyphenyl)−1-(thiophen-2-yl)prop-2-en-1-one] were, in that order, 51.7% and above 40 µM.
The like results for `COc1ccc(/C=C/C(=O)c2cccs2)cc1OC` [Compound 10, (E)−3-(3,4-dimethoxyphenyl)−1-(thiophen-2-yl)prop-2-en-1-one] were, in that order, below 5% and above 40 µM.
For `COc1ccc(/C=C/C(=O)c2cccs2)cc1O` [Compound 11, (E)−3-(3-hydroxy-4-methoxyphenyl)−1-(thiophen-2-yl)prop-2-en-1-one] the same measures were 16.6% and above 40 µM.
As for `COc1ccc(/C=C/C(=O)c2ccc(Cl)s2)cc1OC` [Compound 16, (E)−1-(5-chlorothiophen-2-yl)−3-(3,4-dimethoxyphenyl)prop-2-en-1-one], the inhibition at 1 µM on hMAO-B amounted to 14.5%. On hMAO-A, the IC50 was above 40 µM.
The like results for `COc1ccc(/C=C/C(=O)c2ccc(Br)s2)cc1OC` [Compound 18, (E)−1-(5-bromothiophen-2-yl)−3-(3,4-dimethoxyphenyl)prop-2-en-1-one] were, in that order, 12.3% and above 40 µM.
The like results for `COc1ccc(/C=C/C(=O)c2ccc(C)s2)cc1O` [Compound 19, (E)−3-(3-hydroxy-4-methoxyphenyl)−1-(5-methylthiophen-2-yl)prop-2-en-1-one] were, in that order, 28.2% and above 40 µM.
On to `COc1ccc(/C=C/C(=O)c2ccco2)cc1O` [Compound 20, (E)−1-(furan-2-yl)−3-(3-hydroxy-4-methoxyphenyl)prop-2-en-1-one], for which, at hMAO-B, the inhibition at 1 µM was below 5%. In addition, the IC50 against hMAO-A is above 40 µM.
`COc1ccc(/C=C/C(=O)c2ccc(C)o2)cc1O` [Compound 21, (E)−3-(3-hydroxy-4-methoxyphenyl)−1-(5-methylfuran-2-yl)prop-2-en-1-one]: the inhibition at 1 µM at hMAO-B was below 5%. In addition, the IC50 against hMAO-A is above 40 µM.
Turning to `COc1ccc(/C=C/C(=O)c2ccc[nH]2)cc1O` [Compound 22, (E)−3-(3-hydroxy-4-methoxyphenyl)−1-(1H-pyrrol-2-yl)prop-2-en-1-one], the inhibition at 1 µM at hMAO-B was below 5%. The molecule further had an IC50 against hMAO-A above 40 µM.
Regarding lipopolysaccharide [LPS], in the assay on LPS-stimulated BV2 cells, the “level of IL-1β compared to the control group” value came to 30.4 fold, the “level of NO compared to the control group” value came to 11.4 fold and the “level of TNF-α compared to the control group” value was 26.3 fold.
